Like-named read-outs stand apart in the source and are kept apart here.
Assays:
[1] = human; for share of the total TTBP-TAZ metabolite concentrations: 2 h
[2] = Occurrence of TTBP-TAZ and 2,4,6-TBP in blood and liver of orally exposed rats; parameters: species or system Sprague-Dawley rat; details: in vivo, 250 mg/kg/day
TSH = assay: Hepatic mRNA expression; type: in vivo, Sprague-Dawley rat; details: rat liver; 250 mg/kg bw/day by gavage, 7 days; vs control
Method in brief: (§1)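 Male Sprague-Dawley rats (4 weeks old, 7-day quarantine) were randomised to a corn-oil control or test compound at 250 mg/kg bw/day in corn oil by oral gavage for 7 days, n = 5 per group. Liver was taken at sacrifice. mRNA was measured by quantitative real-time PCR, normalised to β2 microglobulin (B2m), with relative expression by 2−ΔΔCt. Mean ± SE reported; significance at p 0.05.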

TG = assay: Hepatic mRNA expression; type: in vivo, Sprague-Dawley rat; details: rat liver; 250 mg/kg bw/day by gavage, 7 days; vs control
Method in brief: as §1

RXRα = assay: Hepatic mRNA expression; type: in vivo, Sprague-Dawley rat; details: rat liver; 250 mg/kg bw/day by gavage, 7 days; vs control
Method in brief: as §1

RXRβ = assay: Hepatic mRNA expression; type: in vivo, Sprague-Dawley rat; details: rat liver; 250 mg/kg bw/day by gavage, 7 days; vs control
Method in brief: as §1

RXRγ = assay: Hepatic mRNA expression; type: in vivo, Sprague-Dawley rat; details: rat liver; 250 mg/kg bw/day by gavage, 7 days; vs control
Method in brief: as §1

PXR = assay: Hepatic mRNA expression; type: in vivo, Sprague-Dawley rat
AhR = assay: Hepatic mRNA expression; type: in vivo, Sprague-Dawley rat; details: rat liver; 250 mg/kg bw/day by gavage, 7 days; vs control
Method in brief: as §1

HOMX1 = assay: Hepatic mRNA expression; type: in vivo, Sprague-Dawley rat; details: rat liver; 250 mg/kg bw/day by gavage, 7 days; vs control
Method in brief: as §1

AOX1 = assay: Hepatic mRNA expression; type: in vivo, Sprague-Dawley rat; details: rat liver; 250 mg/kg bw/day by gavage, 7 days; vs control
Method in brief: as §1

SOD1 = assay: Hepatic mRNA expression; type: in vivo, Sprague-Dawley rat; details: rat liver; 250 mg/kg bw/day by gavage, 7 days; vs control
Method in brief: as §1

CAT = assay: Hepatic mRNA expression; type: in vivo, Sprague-Dawley rat; details: rat liver; 250 mg/kg bw/day by gavage, 7 days; vs control
Method in brief: as §1

VEGF = assay: Hepatic mRNA expression; type: in vivo, Sprague-Dawley rat; details: rat liver; 250 mg/kg bw/day by gavage, 7 days; vs control
Method in brief: as §1

HIF1α = assay: Hepatic mRNA expression; type: in vivo, Sprague-Dawley rat; details: rat liver; 250 mg/kg bw/day by gavage, 7 days; vs control
Method in brief: as §1

MYC = assay: Hepatic mRNA expression; type: in vivo, Sprague-Dawley rat; details: rat liver; 250 mg/kg bw/day by gavage, 7 days; compared to the 2,4,6 TBP exposure group
INFγ = assay: Hepatic mRNA expression; type: in vivo, Sprague-Dawley rat; details: rat liver; 250 mg/kg bw/day by gavage, 7 days; vs control
Method in brief: as §1

TNFα = assay: Hepatic mRNA expression; type: in vivo, Sprague-Dawley rat; details: rat liver; 250 mg/kg bw/day by gavage, 7 days; vs control
Method in brief: as §1

PLIN = assay: Hepatic mRNA expression; type: in vivo, Sprague-Dawley rat; details: rat liver; 250 mg/kg bw/day by gavage, 7 days; vs control
ANGPTL4 = assay: Hepatic mRNA expression; type: in vivo, Sprague-Dawley rat; details: rat liver; 250 mg/kg bw/day by gavage, 7 days; vs control
Method in brief: as §1

LPL = assay: Hepatic mRNA expression; type: in vivo, Sprague-Dawley rat; details: rat liver; 250 mg/kg bw/day by gavage, 7 days; vs control
Method in brief: as §1

[3] = rat
[4] = In vitro microsomal incubation, rat liver microsomes; details: for formation of 2,4,6-TBP as a result of biotransformation: rat liver microsomes
[5] = In vitro microsomal incubation, human liver microsomes; details: for formation of 2,4,6-TBP as a result of biotransformation: human liver microsomes; for share of the total TTBP-TAZ metabolite concentrations: metabolite formed from TTBP-TAZ in liver microsome incubations, target screening
[6] = animal studies; ref Mörck et al., 2003; cited from earlier work
[7] = Relative body, liver and thyroid weights of exposed rats; type: in vivo, Sprague-Dawley rat; details: 250 mg/kg bw/day by gavage, 7 days, vs control (Table S2)
THRβ = assay: Hepatic mRNA expression; type: in vivo, Sprague-Dawley rat; details: rat liver; 250 mg/kg bw/day by gavage, 7 days; vs control
Method in brief: as §1

PPARδ = assay: Hepatic mRNA expression; type: in vivo, Sprague-Dawley rat; details: rat liver; 250 mg/kg bw/day by gavage, 7 days; vs control
Method in brief: as §1

PPARγ = assay: Hepatic mRNA expression; type: in vivo, Sprague-Dawley rat; details: rat liver; 250 mg/kg bw/day by gavage, 7 days; vs control
Method in brief: as §1

LXR = assay: Hepatic mRNA expression; type: in vivo, Sprague-Dawley rat; details: rat liver; 250 mg/kg bw/day by gavage, 7 days; vs control
Method in brief: as §1

IL-6 = assay: Hepatic mRNA expression; type: in vivo, Sprague-Dawley rat; details: rat liver; 250 mg/kg bw/day by gavage, 7 days; vs control
Method in brief: as §1

Which “share of the total TTBP-TAZ metabolite concentrations” value (“share” below) ([1]; pH 7.4) does the source give for `COc1c(Br)cc(Br)cc1Br` [2,4,6-TBA, 2,4,6-tribromoanisole] here?
Its value is 0.02%.

For `Brc1cc(Br)c(Oc2nc(Oc3c(Br)cc(Br)cc3Br)nc(Oc3c(Br)cc(Br)cc3Br)n2)c(Br)c1` [TTBP-TAZ, 2,4,6-tris-(2,4,6-tribromophenoxy)-1,3,5-triazine], which “concentration of 2,4,6-TBP in rat blood” value ([2]; male, Sprague-Dawley, 7 days) is on record?
The value was 50 ± 14 μg/g lipid weight (lw).

What about the “concentration of 2,4,6-TBP in rat liver” value ([2]; male, Sprague-Dawley, 7 days) of the same molecule?
The value was 270 ± 110 μg/g lipid weight (lw).

And the “TTBP-TAZ detected in blood samples” value ([2]; rat)?
Its value is “no TTBP-TAZ was detected”.

What about the “TTBP-TAZ detected in liver samples” value ([2]; rat) of the same molecule?
The value was “no TTBP-TAZ was detected”.

And the “TSH mRNA expression” value (TSH)?
Its value is “significantly induced”.

And the “TG mRNA expression” value (TG)?
The value was “inhibition”.

What about the “RXRα mRNA expression” value (RXRα) of the same molecule?
The value was “downregulated significantly”.

And the “RXRβ mRNA expression” value (RXRβ)?
The value was “downregulated significantly”.

And the “RXRγ mRNA expression” value (RXRγ)?
The value was “downregulated significantly”.

What about the “PXR mRNA expression” value (PXR; rat, in vivo, 250 mg/kg/day) of the same molecule?
The value was “downregulated significantly”.

And the “AhR mRNA expression, fold change compared to control” value (AhR)?
The value was 18 fold.

And the “HOMX1 mRNA expression” value (HOMX1)?
The value was “significantly inhibited”.

What about the “AOX1 mRNA expression” value (AOX1) of the same molecule?
The value was “significantly inhibited”.

What about the “SOD1 mRNA expression” value (SOD1) of the same molecule?
Its value is “significantly inhibited”.

And the “CAT mRNA expression” value (CAT)?
The value was “significantly inhibited”.

And the “VEGF mRNA expression” value (VEGF)?
The value was “significantly inhibited”.

And the “HIF1α mRNA expression” value (HIF1α)?
The value was “significantly inhibited”.

What about the “MYC mRNA expression” value (MYC) of the same molecule?
Its value is “significantly induced”.

And the “INFγ mRNA expression” value (INFγ)?
Its value is “significantly reduced”.

And the “TNFα mRNA expression” value (TNFα)?
Its value is “significantly reduced”.

What about the “PLIN mRNA expression, fold change” value (PLIN) of the same molecule?
Its value is 28 fold.

And the “ANGPTL4 mRNA expression” value (ANGPTL4)?
The value was “significantly inhibited”.

What about the “LPL mRNA expression” value (LPL) of the same molecule?
The value was “significantly inhibited”.

And the “In vitro intrinsic clearance rate (CLint), depletion” value ([1]; microsomes)?
The value was 0.62 mL/h/mg.

What about the “2,4,6-TBP formation rate” value ([1]; pH 7.4) of the same molecule?
The value was 1.34 mL/h/mg.

What about the “2,4,6-TBP formation rate” value ([3]; Sprague-Dawley, pH 7.4) of the same molecule?
The value was 0.77 mL/h/mg.

What about the “In vitro intrinsic clearance rate (CLint), depletion” value ([3]; microsomes) of the same molecule?
Its value is 0.32 mL/h/mg.

What about the half-life ([4]; Sprague-Dawley, rat, liver microsomes, pH 7.4) of the same molecule?
Its half-life is 132 min.

And the half-life ([5]; human, liver microsomes, pH 7.4)?
The half-life was 66 min.

With `Oc1cc(Br)c(Br)cc1Br` [2,4,5-TBP, 2,4,5-Tribromophenol] as the molecule, how does the “share” value ([1]; pH 7.4) read?
The value was 12.6%.

Which excreted in feces [6] does the source give for `Brc1c(Br)c(Br)c(CCc2c(Br)c(Br)c(Br)c(Br)c2Br)c(Br)c1Br` [DBDPE, decabromodiphenyl ethane] here?
The excreted in feces was 90%.

And the “formation of 2,4,6-TBP as a result of biotransformation” value [4]?
Its value is “not formed”.

What about the “formation of 2,4,6-TBP as a result of biotransformation” value [5] of the same molecule?
The value was “not formed”.

Which results are given for `CC(C)(c1cc(Br)c(O)c(Br)c1)c1cc(Br)c(O)c(Br)c1` [TBBPA, tetrabromobisphenol A]?
formation of 2,4,6-TBP as a result of biotransformation [4]: not formed; formation of 2,4,6-TBP as a result of biotransformation [5]: not formed

For `Oc1ccc(Br)cc1Br` [2,4-DBP, 2,4-dibromophenol], which “share” value [5] is on record?
Its value is 0.19%.

With `Oc1c(Br)cc(Br)cc1Br` [2,4,6-TBP, 2,4,6-Tribromophenol] as the molecule, how does the “relative body, liver, and thyroid weights” value [7] read?
Its value is “No significant difference”.

And the “TSH mRNA expression” value (TSH)?
The value was “significantly induced”.

And the “THRβ mRNA expression” value (THRβ)?
The value was “significantly inhibited”.

And the “RXRα mRNA expression” value (RXRα)?
The value was “significantly downregulated”.

What about the “RXRβ mRNA expression” value (RXRβ) of the same molecule?
Its value is “significantly downregulated”.

What about the “RXRγ mRNA expression” value (RXRγ) of the same molecule?
Its value is “significantly downregulated”.

And the “PPARδ mRNA expression” value (PPARδ)?
The value was “significantly downregulated”.

What about the “PPARγ mRNA expression” value (PPARγ) of the same molecule?
Its value is “significantly downregulated”.

What about the “LXR mRNA expression” value (LXR) of the same molecule?
The value was “significantly downregulated”.

And the “PXR mRNA expression” value (PXR; rat liver, 250 mg/kg bw/day by gavage, 7 days, vs control)?
The value was “significantly downregulated”.

What about the “HOMX1 mRNA expression” value (HOMX1) of the same molecule?
Its value is “significantly inhibited”.

And the “SOD1 mRNA expression” value (SOD1)?
The value was “significantly inhibited”.

What about the “CAT mRNA expression” value (CAT) of the same molecule?
The value was “significantly inhibited”.

What about the “VEGF mRNA expression” value (VEGF) of the same molecule?
The value was “significantly inhibited”.

What about the “HIF1α mRNA expression” value (HIF1α) of the same molecule?
Its value is “significantly inhibited”.

What about the “INFγ mRNA expression” value (INFγ) of the same molecule?
Its value is “significantly decreased”.

And the “TNFα mRNA expression” value (TNFα)?
Its value is “significantly decreased”.

And the “IL-6 mRNA expression” value (IL-6)?
The value was “significantly decreased”.

What about the “PLIN mRNA expression, fold change” value (PLIN) of the same molecule?
Its value is 2.4 fold.

What about the “ANGPTL4 mRNA expression” value (ANGPTL4) of the same molecule?
Its value is “significantly inhibited”.

And the “LPL mRNA expression” value (LPL)?
Its value is “significantly inhibited”.

And the “share” value [5]?
Its value is 87%.

What about the “concentration ratio of 2,4,6-TBP to 2,4,5-TBP” value ([5]; metabolites of TTBP-TAZ incubation) of the same molecule?
Its value is 6.9.
